Data as given in ChEMBL document CHEMBL3351648, “Synthesis and pharmacological evaluation of 6-aminonicotinic acid analogues as novel GABA(A) receptor agonists” (Eur J Med Chem, 2014).

Legend:
[1] = target: GABA-A receptor; anion channel; test: Displacement of [3H]muscimol from GABAA receptor in SPRD rat brain synaptic membranes by scintillation counting method; format: cell membranes
In short: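 Rat synaptic membranes were thawed, homogenized in ice-cold 50 mM Tris-HCl pH 7.4, and spun at 48,000g for 10 min at 4 °C, with the wash repeated four times. Incubation was with 5 nM [3H]muscimol (final) and varying test concentrations for 60 min at 0 °C, then GF/C filtration and scintillation counting.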

[2] = target: T1, GABA-A receptor; alpha-1/beta-2/gamma-2 (Homo sapiens, UniProt P14867+P47870+P18507); test: (§1) Agonist activity at human GABAAalpha1beta2gamma2S receptor expressed in tsA-201cells by FLIPR membrane potential blue assay; conditions: tsa-201
T1 sequence (P14867 whole entry): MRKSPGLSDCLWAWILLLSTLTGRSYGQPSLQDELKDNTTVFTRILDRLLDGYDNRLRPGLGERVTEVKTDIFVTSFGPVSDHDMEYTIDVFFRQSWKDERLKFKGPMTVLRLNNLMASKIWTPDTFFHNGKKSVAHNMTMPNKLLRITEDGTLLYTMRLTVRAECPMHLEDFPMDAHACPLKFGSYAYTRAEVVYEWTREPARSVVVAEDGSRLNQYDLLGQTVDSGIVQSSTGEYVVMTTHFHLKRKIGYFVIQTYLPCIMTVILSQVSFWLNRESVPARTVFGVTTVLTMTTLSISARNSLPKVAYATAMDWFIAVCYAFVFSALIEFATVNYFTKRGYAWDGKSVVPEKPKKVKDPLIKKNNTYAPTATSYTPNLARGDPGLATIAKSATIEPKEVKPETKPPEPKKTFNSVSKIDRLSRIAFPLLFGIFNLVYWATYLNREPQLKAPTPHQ
T1 sequence (P47870 whole entry): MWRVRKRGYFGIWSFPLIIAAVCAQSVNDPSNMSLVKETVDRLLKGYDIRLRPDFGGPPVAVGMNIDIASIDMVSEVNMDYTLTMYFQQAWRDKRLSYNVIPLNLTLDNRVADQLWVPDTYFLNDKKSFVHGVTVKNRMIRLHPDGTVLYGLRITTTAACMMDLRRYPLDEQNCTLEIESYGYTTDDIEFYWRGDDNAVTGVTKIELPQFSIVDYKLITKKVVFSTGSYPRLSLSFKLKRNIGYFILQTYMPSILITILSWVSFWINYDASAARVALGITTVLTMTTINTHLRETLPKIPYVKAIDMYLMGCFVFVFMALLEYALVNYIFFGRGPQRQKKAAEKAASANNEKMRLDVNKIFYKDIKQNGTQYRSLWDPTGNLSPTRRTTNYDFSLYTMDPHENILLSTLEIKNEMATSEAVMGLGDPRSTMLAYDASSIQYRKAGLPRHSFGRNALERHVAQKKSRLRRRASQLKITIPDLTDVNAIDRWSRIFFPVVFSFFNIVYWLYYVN
T1 sequence (P18507 whole entry): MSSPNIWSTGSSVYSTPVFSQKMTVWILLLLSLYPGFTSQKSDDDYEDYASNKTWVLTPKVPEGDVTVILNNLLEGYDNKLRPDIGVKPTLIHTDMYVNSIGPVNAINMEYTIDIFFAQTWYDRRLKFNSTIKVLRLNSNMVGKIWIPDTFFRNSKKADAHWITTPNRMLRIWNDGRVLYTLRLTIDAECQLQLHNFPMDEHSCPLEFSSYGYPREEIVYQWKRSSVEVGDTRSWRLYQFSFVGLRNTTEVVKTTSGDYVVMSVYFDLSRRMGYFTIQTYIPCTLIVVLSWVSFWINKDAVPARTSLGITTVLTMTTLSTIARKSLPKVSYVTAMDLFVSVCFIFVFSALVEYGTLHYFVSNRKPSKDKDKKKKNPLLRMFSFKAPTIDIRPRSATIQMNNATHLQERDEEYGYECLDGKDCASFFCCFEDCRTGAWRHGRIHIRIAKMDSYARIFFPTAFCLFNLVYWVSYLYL
In short: (§2)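 tsA201 cells (8×10^5 per 6 cm dish) were transfected with α1, α2, α3 or α5 plus β2 and γ2S cDNAs (1:1:3), or with ρ1 alone. Next day cells were replated into poly-D-lysine 96-well plates. After 16–24 h they were washed with Krebs buffer pH 7.4, given membrane-potential dye, held 30 min at 37 °C, and read at 560 nm emission. Concentration-response curves used ΔFU before versus after agonist; duplicates were run ≥3 times.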

[3] = target: T2, Gamma-aminobutyric acid receptor subunit rho-1 (Homo sapiens, UniProt P24046); test: Agonist activity at human GABAA rho1 expressed in tsA-201cells by FLIPR membrane potential blue assay; in short: as §2
T2 sequence (P24046 whole entry): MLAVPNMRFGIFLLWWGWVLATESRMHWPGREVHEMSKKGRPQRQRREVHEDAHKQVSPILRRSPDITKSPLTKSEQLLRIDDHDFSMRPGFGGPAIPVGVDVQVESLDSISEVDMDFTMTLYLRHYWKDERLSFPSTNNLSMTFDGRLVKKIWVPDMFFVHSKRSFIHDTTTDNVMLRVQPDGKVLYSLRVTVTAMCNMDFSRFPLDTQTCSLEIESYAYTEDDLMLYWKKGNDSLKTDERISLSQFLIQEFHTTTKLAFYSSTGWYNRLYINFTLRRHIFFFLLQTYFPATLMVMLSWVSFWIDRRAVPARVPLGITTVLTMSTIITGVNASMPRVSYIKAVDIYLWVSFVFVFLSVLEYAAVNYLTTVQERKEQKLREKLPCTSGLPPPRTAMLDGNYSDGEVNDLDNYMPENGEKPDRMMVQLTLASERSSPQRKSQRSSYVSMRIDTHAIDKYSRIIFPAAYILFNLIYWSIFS

[4] = target: GABA A receptor alpha-2/beta-2/gamma-2 (Homo sapiens) (UniProt P47870+P18507+P47869); test: Agonist activity at human GABAAalpha2beta2gamma2S receptor expressed in tsA-201cells by FLIPR membrane potential blue assay relative to GABA
[5] = target: GABA A receptor alpha-3/beta-2/gamma-2 (Homo sapiens) (UniProt P47870+P18507+P34903); test: Agonist activity at human GABAAalpha3beta2gamma2S receptor expressed in tsA-201cells by FLIPR membrane potential blue assay relative to GABA
[6] = Agonist activity at human GABAAalpha5beta2gamma2S receptor expressed in tsA-201cells by FLIPR membrane potential blue assay; format: cell membranes
[7] = system: tsA-201; test: Agonist activity at human GABAAalpha5beta2gamma2S receptor expressed in tsA-201cells by FLIPR membrane potential blue assay relative to GABA
[8] = target: T2, Gamma-aminobutyric acid receptor subunit rho-1; test: Agonist activity at human GABAA rho1 expressed in tsA-201cells by FLIPR membrane potential blue assay relative to GABA
[9] = Dissociation constant, pKa of the compound by diode array detector method; format: physicochemical
In short: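 pKa was determined by titration in methanol cosolvent at 23–48%, with three titrations per compound. An in-line diode-array detector recorded UV-Vis spectra, and the titration was mapped against the spectra of the protonated and unprotonated species.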

[10] = target: T3, GABA-A receptor; alpha-1/beta-2/gamma-2 (Homo sapiens, UniProt P14867+P18507+P47870); test: as §1; in short: as §2
T3 sequence (P14867 whole entry): T1 sequence (P14867 whole entry)
T3 sequence (P47870 whole entry): T1 sequence (P47870 whole entry)
T3 sequence (P18507 whole entry): T1 sequence (P18507 whole entry)

[11] = target: T4, GABA A receptor alpha-2/beta-2/gamma-2 (Homo sapiens, UniProt P18507+P47869+P47870); test: Agonist activity at human GABAAalpha2beta2gamma2S receptor expressed in tsA-201cells by FLIPR membrane potential blue assay; in short: as §2
T4 sequence (P47870 whole entry): T1 sequence (P47870 whole entry)
T4 sequence (P18507 whole entry): T1 sequence (P18507 whole entry)
T4 sequence (P47869 whole entry): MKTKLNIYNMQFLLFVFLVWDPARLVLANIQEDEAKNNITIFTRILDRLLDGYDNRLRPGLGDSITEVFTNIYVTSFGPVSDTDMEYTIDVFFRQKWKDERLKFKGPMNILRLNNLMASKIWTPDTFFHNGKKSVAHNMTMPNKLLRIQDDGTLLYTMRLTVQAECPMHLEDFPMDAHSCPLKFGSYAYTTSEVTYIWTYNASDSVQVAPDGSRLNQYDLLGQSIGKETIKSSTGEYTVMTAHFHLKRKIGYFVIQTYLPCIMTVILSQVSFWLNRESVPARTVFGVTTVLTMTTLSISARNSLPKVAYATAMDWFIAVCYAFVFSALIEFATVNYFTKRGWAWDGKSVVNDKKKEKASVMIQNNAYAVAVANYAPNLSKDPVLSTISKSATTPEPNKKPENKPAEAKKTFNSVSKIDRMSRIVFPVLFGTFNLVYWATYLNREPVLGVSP

[12] = target: T5, GABA A receptor alpha-3/beta-2/gamma-2 (Homo sapiens, UniProt P18507+P34903+P47870); test: Agonist activity at human GABAAalpha3beta2gamma2S receptor expressed in tsA-201cells by FLIPR membrane potential blue assay; in short: as §2
T5 sequence (P47870 whole entry): T1 sequence (P47870 whole entry)
T5 sequence (P18507 whole entry): T1 sequence (P18507 whole entry)
T5 sequence (P34903 whole entry): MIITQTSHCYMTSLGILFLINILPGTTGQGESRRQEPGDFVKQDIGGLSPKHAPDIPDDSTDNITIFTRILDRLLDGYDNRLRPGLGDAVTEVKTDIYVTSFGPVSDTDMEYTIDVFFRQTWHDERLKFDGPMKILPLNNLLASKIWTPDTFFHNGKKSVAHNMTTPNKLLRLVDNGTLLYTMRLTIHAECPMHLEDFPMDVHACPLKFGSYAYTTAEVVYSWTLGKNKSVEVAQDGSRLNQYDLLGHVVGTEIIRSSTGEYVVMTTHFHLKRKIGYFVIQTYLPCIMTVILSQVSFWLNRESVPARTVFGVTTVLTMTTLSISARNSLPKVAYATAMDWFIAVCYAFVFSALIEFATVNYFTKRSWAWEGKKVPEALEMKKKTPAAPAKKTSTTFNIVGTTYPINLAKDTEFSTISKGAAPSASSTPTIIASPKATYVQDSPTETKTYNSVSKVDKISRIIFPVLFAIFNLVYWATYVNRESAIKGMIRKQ

Nc1cccc(CC(=O)O)n1
Ki [1]: > 100 µM

Nc1cc(-c2ccccc2)c(C(=O)O)cn1
Ki [1]: > 100 µM

Nc1ncccc1C(=O)O
Ki [1]: > 100 µM

Cc1nc(N)ccc1C(=O)O
Ki [1]: 1.4 µM
EC50 [2]: Active
EC50 ([3]; tsa-201): Active

Nc1cc(C(=O)O)ccn1
Ki [1]: 19 µM

CCc1cc(C(=O)O)cnc1N
Ki [1]: > 100 µM

NCc1cc(O)no1 [MUSCIMOL]
Rmax [4]: 99%
Rmax [5]: 97%
EC50 [6]: 0.054 µM
pEC50 [6]: 7.27
Rmax [7]: 114%
Rmax [8]: 98%

Nc1ncc(C(=O)O)cn1
Ki [1]: > 100 µM
pKa [9]: 1.9

Nc1ccc(CC(=O)O)cn1
Ki [1]: 90 µM

NC1=NCC(C(=O)O)CC1 (stereo not given)
Ki [1]: 0.044 µM
EC50 ([10]; read-out: EC50): 2.6 µM
EC50 ([3]; read-out: EC50): 2.3 µM
EC50 ([3]; read-out: pEC50 (converted)): 1.23 µM
pKa [9]: 12.4
EC50 [11]: 0.82 µM
Rmax [4]: 101%
EC50 [12]: 1.1 µM
Rmax [5]: 93%
EC50 [6]: 0.092 µM
pEC50 [6]: 7.04
Rmax [7]: 100%
Rmax [8]: 64%

CCCCc1cc(N)ncc1C(=O)O
Ki [1]: 24 µM
EC50 ([10]; read-out: EC50): > 1000 µM
pEC50 [2]: < 3
EC50 ([3]; read-out: EC50): > 1000 µM
pEC50 ([3]; tsa-201): < 3

O=C(O)C1=CCNCC1 [ISOGUVACINE]
Ki [1]: 0.055 µM
EC50 ([10]; read-out: EC50): 11 µM
EC50 ([3]; read-out: EC50): 39 µM
EC50 [11]: 4.5 µM
Rmax [4]: 95%
EC50 [12]: 5.6 µM
Rmax [5]: 91%
EC50 [6]: 0.78 µM
pEC50 [6]: 6.1
Rmax [7]: 101%
Rmax [8]: 85%

NCc1cc(=O)[nH]o1 [MUSCIMOL]
Ki [1]: 0.006 µM

Nc1ccc(C(=O)O)c(Cl)n1
Ki [1]: > 100 µM

NC1=NCC(C(=O)O)CN1 (stereo not given)
Ki [1]: 0.54 µM
EC50 ([10]; read-out: EC50): 14 µM
EC50 ([3]; read-out: EC50): 8.1 µM
EC50 ([3]; read-out: pEC50 (converted)): 1.58 µM
pKa [9]: 12.7
EC50 [11]: 9.4 µM
Rmax [4]: 91%
EC50 [12]: 19 µM
Rmax [5]: 85%
EC50 [6]: 2.1 µM
pEC50 [6]: 5.68
Rmax [7]: 113%
Rmax [8]: 55%

O=C(O)c1cncnc1
Ki [1]: > 100 µM
pKa [9]: 1.4

Nc1cccc(C(=O)O)n1
Ki [1]: > 100 µM

CCc1nc(N)ccc1C(=O)O
Ki [1]: 2.1 µM
EC50 ([10]; read-out: EC50): > 1000 µM
pEC50 [2]: < 3
EC50 ([3]; read-out: EC50): > 1000 µM
pEC50 ([3]; tsa-201): < 3

Nc1ccc(C(=O)O)c(-c2ccccc2)n1
Ki [1]: > 100 µM

Nc1ccc(C(=O)O)cn1
Ki [1]: 4.4 µM
pKi [1]: 5.39
EC50 ([10]; read-out: EC50): > 300 µM
EC50 ([10]; read-out: pEC50 (converted)): > 316 µM
EC50 ([3]; tsa-201): Active
pKa [9]: 6.2

Cc1cc(C(=O)O)cnc1N
Ki [1]: > 100 µM

Nc1cc(CC(=O)O)ccn1
Ki [1]: 73 µM

CCc1cc(N)ncc1C(=O)O
Ki [1]: 9.3 µM
EC50 ([10]; read-out: EC50): > 1000 µM
pEC50 [2]: < 3
EC50 ([3]; read-out: EC50): > 1000 µM
pEC50 ([3]; tsa-201): < 3

CCCCc1nc(N)ccc1C(=O)O
Ki [1]: 7.1 µM
EC50 ([10]; read-out: EC50): > 1000 µM
pEC50 [2]: < 3
EC50 ([3]; read-out: EC50): > 1000 µM
pEC50 ([3]; tsa-201): < 3

CNc1ccc(C(=O)O)cn1
Ki [1]: > 100 µM

Nc1ncc(C(=O)O)cc1I
Ki [1]: > 100 µM

CNC1=NCC(C(=O)O)CC1 (stereo not given)
Ki [1]: 49 µM
pKi [1]: 4.32
EC50 ([10]; read-out: EC50): > 1000 µM
pEC50 [2]: < 3

Nc1ncccc1CC(=O)O
Ki [1]: > 100 µM
